Results: ChEMBL document CHEMBL4041519, “Design, synthesis and SAR analysis of potent BACE1 inhibitors: Possible lead drug candidates for Alzheimer's disease” (Eur J Med Chem, 2017)
pEC50, pIC50: −log10 of the molar value.

How the values were obtained:
Beta-secretase 1 [1] = target: T1, Beta-secretase 1 (Homo sapiens, UniProt P56817); assay: Inhibition of recombinant human BACE1 (1 to 460 residues) expressed in baculovirus infected insect cells using rhodamine-EVNLDAEFK peptide as substrate measured after 60 mins by FRET assay
T1 sequence (P56817 whole entry, the tested form may be a part): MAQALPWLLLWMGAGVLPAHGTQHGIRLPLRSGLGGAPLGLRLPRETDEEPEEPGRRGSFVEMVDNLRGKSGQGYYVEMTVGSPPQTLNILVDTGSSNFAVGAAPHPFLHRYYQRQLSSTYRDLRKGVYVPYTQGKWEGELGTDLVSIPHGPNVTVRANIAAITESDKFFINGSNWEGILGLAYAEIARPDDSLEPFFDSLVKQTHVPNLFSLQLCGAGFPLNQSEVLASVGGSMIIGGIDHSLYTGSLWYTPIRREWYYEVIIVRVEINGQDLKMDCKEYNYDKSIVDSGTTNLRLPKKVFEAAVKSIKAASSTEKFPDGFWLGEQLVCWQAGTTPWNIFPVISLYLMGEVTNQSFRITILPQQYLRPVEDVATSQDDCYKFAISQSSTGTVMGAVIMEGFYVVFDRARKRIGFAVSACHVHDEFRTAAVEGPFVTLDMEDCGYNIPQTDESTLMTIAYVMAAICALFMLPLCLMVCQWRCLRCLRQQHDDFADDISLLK
Method in brief: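 Enzyme 1 U/mL in 50 mM sodium acetate pH 4.5 with 750 nM substrate (Swedish-mutant peptide, KM 20 µM); screening at 30, 10, 3, 1 and 0.3 µM, 3.3% DMSO final. Incubated in the dark at 25 °C, stopped with 2.5 M sodium acetate; fluorescence ex 545/em 585 nm. IC50 from nonlinear fit of RFU/h versus log concentration; mean of 3 experiments.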

Beta-secretase 1 [2] = target: T1, Beta-secretase 1; assay: Inhibition of BACE1 in human H4 cells expressing human APP K595N/M596L double mutant assessed as decrease in amyloid beta 42 and amyloid beta 40 level after overnight incubation by ELISA method; type: cell-based; conditions: for inhibition: concentration not given here
Method in brief: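 H4 neuroglioma cells seeded 2x10^5 per well, grown 24 h (5% CO2, humidified), then exposed overnight to increasing compound concentrations; 1% DMSO negative control, R-flurbiprofen positive control. Supernatant Aβ42 and Aβ40 captured with biotinylated 4G8 plus C-terminal-specific rabbit antibodies, streptavidin magnetic beads, electrochemiluminescence readout. EC50 = concentration halving Aβ production; mean of ≥3 experiments ± SD.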

pIC50 (Beta-secretase 1 [1])	pEC50 (Beta-secretase 1 [2])	inhibition (Beta-secretase 1 [2])	Compound
6.18	6.23	70%	O=C(Nc1ccncc1)c1cccc(-c2cnc(-c3c[nH]c4ccccc34)[nH]2)c1
6.66	6.32	75%	O=C(Nc1cccc(-c2cnc(-c3c[nH]c4ccccc34)[nH]2)c1)c1cccnc1
6.74	6.17	77%	Fc1ccc(-c2cnc(-c3cccc(-c4cnc(-c5c[nH]c6cc(OC(F)(F)F)ccc56)[nH]4)c3)[nH]2)cc1
6.51	6.06	42%	O=C(Nc1cccnc1)c1cccc(-c2cnc(-c3c[nH]c4ccccc34)[nH]2)c1
7.12	6.09	86%	Fc1ccc(-c2cnc(-c3cccc(-c4cnc(-c5c[nH]c6cc(F)ccc56)[nH]4)c3)[nH]2)cc1
6.96	5.92	64%	O=C(Nc1ccccc1)c1cccc(-c2cnc(-c3c[nH]c4ccccc34)[nH]2)c1
6.92	6.54	87%	Fc1ccc2nc(-c3cccc(-c4cnc(-c5c[nH]c6cc(OC(F)(F)F)ccc56)[nH]4)c3)[nH]c2c1
6.89	6.39	82%	O=C(Nc1cccc(-c2cnc(-c3c[nH]c4cc(F)ccc34)[nH]2)c1)c1cccnc1
7.01	5.88	69%	O=C(Nc1ccc(F)cc1)c1cccc(-c2cnc(-c3c[nH]c4ccccc34)[nH]2)c1
7.07	6.46	90%	Fc1ccc2nc(-c3cccc(-c4cnc(-c5c[nH]c6cc(F)ccc56)[nH]4)c3)[nH]c2c1
